RGS4 inh – inhibitors of human RGS4; 310,000 tested, 0.45% active; B-score at 10 µM; HEK293 M3R/RGS4 inducible, Fluo-4 calcium flux; hits give high values; triggered by carbachol at its EC20;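 active = B-score, a plate-corrected calcium signal, over three deviations above library mean, with baseline fluorescence within five deviations of library mean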;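 note: RGS4 expression induced by doxycycline in cells with stable M3 receptor; B-score is computed from the integrated fluorescence ratio over baseline after carbachol; higher B-score means a larger calcium signal and so more RGS4 inhibition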
Target sequence (P49798 whole entry, looked up): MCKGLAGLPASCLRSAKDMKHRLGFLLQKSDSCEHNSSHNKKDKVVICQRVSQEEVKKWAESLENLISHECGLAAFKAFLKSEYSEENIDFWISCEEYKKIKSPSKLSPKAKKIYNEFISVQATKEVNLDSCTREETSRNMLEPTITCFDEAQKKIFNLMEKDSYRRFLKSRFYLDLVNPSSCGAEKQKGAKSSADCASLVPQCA
MrgX1 PAM – allosterically activates human MrgX1 receptor signaling. B-score at 10 µM. MrgX1-HEK293, Fluo-4 calcium flux, FDSS; hits give high values. Q96LB2. 310,000 tested, 0.63% active. AID 588675;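 active = plate-corrected calcium response at least 3 library SD above typical, normal starting fluorescence, not activating the receptor alone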;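 note: compound read alongside a low EC10 to EC30 dose of BAM8-22 agonist; peak minus trough fluorescence over baseline measured at the second addition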
RGS4 act – RGS4 potentiation or activation; HEK293 M3R/inducible RGS4, carbachol calcium flux Fluo4; hits give low values; B-score at 10 µM; 310,000 tested, 0.92% active; AID 463111;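 active = B-score of the integrated calcium signal more than 4 SD below the library mean, with starting fluorescence not abnormally high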;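 note: negative B-score means reduced calcium response which marks RGS4 activation or potentiation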
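test system = M3R-expressing HEK293 line, RGS4 induced by doxycycline | probe or stimulus = carbachol at ECmax as muscarinic agonist stimulus | timing = dye loading 30 min 37 °C, buffer rest 30 min RT | signal = calcium dye Fluo4 fluorescence | evaluation = B score from integrated fluorescence ratio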
MrgX1 antag – blocks BAM8-22 activation of human MrgX1 receptor | B-score at 10 µM | 310,000 tested, 1.3% active | Q96LB2 | MRGX1-HEK293 calcium flux, Fluo-4, BAM8-22 antagonism; hits give low values;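 active = calcium-response B-score plate-corrected more than 3 library SD below zero, starting fluorescence within 5 deviations, no agonist response on first addition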;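 note: peak minus trough fluorescence over baseline after final BAM8-22 challenge near maximal dose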
MrgX1 agonist – agonists of human MrgX1 receptor | MrgX1-HEK293 cells, Fluo-4 calcium fluorescence, agonist mode; hits give high values | B-score at 10 µM | 310,000 tested, 0.44% active | AID 588627;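 active = calcium response B-score plate-corrected fluorescence ratio at least 3 library SD, with starting fluorescence B-score inside 5 SD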
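Test system: Stable human MrgX1 HEK293 cell line | Schedule: Overnight plating before 1 h dye loading | Read-out basis: Baseline-normalised fluorescence change ratio, B-scored | Detection: Kinetic calcium dye fluorescence, Fluo-4 NW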
RGS4 act valid – RGS4 activation, validation assay. shares compounds with RGS4 act. 1,100 tested, 89% active. inhibition, % at 10 µM. HEK293 M3R/RGS4 inducible, carbachol calcium flux Fluo4. AID 602282;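 active = inhibition above 3 SD of the buffer control wells, cut at about 41% in these data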;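 note: signal is the integrated peak-minus-minimum Fluo4 fluorescence over baseline ratio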
RGS4 act ctr – activity in cells without induced RGS4 expression; shares compounds with RGS4 act; AID 602283; 1,100 tested, 82% active; HEK293 M3R non-induced RGS4, Fluo4 calcium flux; after carbachol challenge at its EC90; inhibition, % at 10 µM;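 active = inhibition exceeding 3 SD of buffer-only control wells, cut at about 26% in these data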;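 note: percent drop in integrated peak-minus-baseline over baseline Fluo4 ratio after carbachol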
* marks the source's active call; other numbers are inactive results; i = inactive; . = no result shown. Rows were chosen to be rich in hits. Some 3.5% of all compounds tested hit in one or more screens of this group.

SMILES	RGS4 inh	MrgX1 PAM	RGS4 act	MrgX1 antag	MrgX1 agonist	RGS4 act valid	RGS4 act ctr
Cn1c(=O)n(CCOc2ccc(Cl)cc2Cl)c2ccccc21	i	i	i	i	i	.	.
COc1ccc2nc3c(cc2c1)c(NC(=O)c1cccs1)nn3CC(C)C	i	i	-8.47*	i	i	86.0*	60.8*
Cc1nnc(NC(=O)c2ccc(S(=O)(=O)N3CC(C)OC(C)C3)cc2)o1 (stereo unspecified)	i	i	i	i	i	.	.
Cc1cc(NC(=O)CCC(=O)N(Cc2ccc(F)cc2)C(C(=O)NC2CCCC2)c2ccco2)no1 (stereo unspecified)	i	i	i	i	i	.	.
CCOC(=O)c1cnc(Nc2nc3ccccc3o2)nc1C	i	i	i	i	i	.	.
Cc1csc(NC(=O)c2c(O)c3c(n(CC(C)C)c2=O)CCCC3)n1	i	i	-8.9*	i	i	57.0*	0.0
COc1cccc(-c2nnc(NC(=O)c3ccc(S(=O)(=O)N4CCOCC4)cc3)o2)c1	i	i	i	i	i	.	.
COc1ccc(CCn2nnnc2CN2CCN(C(=O)c3ccco3)CC2)cc1OC	i	i	i	i	i	.	.
Cc1nn(CC(=O)Nc2cccc(C(F)(F)F)c2)c(=O)c2cccn12	i	i	i	i	i	.	.
COC(=O)NC(=S)Nc1ccc(Oc2ccc(Cl)cc2Cl)c(Cl)c1	i	i	-7.77*	i	i	92.5*	70.3*
CC(C)c1cc(C(=O)O)n(-c2ccccc2)n1	i	i	i	i	i	.	.
CCC(C)C(NC(=O)OC(C)(C)C)C(=O)NC(Cc1ccccc1)C(=O)OC (stereo unspecified)	i	7.32*	i	i	i	.	.
COC(=O)c1cc(S(=O)(=O)N2CCOCC2)c(Cl)cc1N1CCOCC1	i	i	i	i	i	.	.
O=C(NCCCN1CCCC1=O)C1CCN(S(=O)(=O)c2c(Cl)cccc2Cl)CC1	i	i	i	i	i	.	.
CCOC(=O)c1ccc(Nc2nc(N)c3cc(OC)c(OC)cc3n2)cc1	i	i	i	i	i	.	.
CCCCCCCCOC(=O)C1=C(C)Nc2nnnn2C1c1cccs1 (stereo unspecified)	i	i	-10.7*	i	i	90.0*	75.3*
Cc1ccc(C(=O)NC(=S)Nc2ccc(CN3CCCCC3)cc2)c(C)c1	i	i	-7.6*	i	i	82.0*	83.8*
O=C(Cc1cccs1)Nc1ccc(-c2nnc(-c3ccccc3)o2)cc1	i	i	i	i	i	.	.
Cc1sc(NC(=O)C2CCCCC2C(=O)O)c(C(N)=O)c1-c1ccccc1 (stereo unspecified)	i	i	i	i	i	.	.
Cc1cccc(-c2cc(C(=O)Nc3cccnc3)c3ccccc3n2)c1	i	i	-9.49*	i	i	56.0*	0.0
CCCc1ncc(C(O)(c2ccccc2)c2ccccc2)n1C	i	i	-11.6*	i	i	93.0*	81.3*
Cc1ccc(-c2nnc(N3CCN(c4ccccn4)CC3)c3ccccc23)cc1	i	i	-7.68*	i	i	93.5*	90.8*
O=[N+]([O-])c1cnc(Sc2ccncn2)s1	i	i	-9.78*	i	i	.	.
Cc1c(C(=O)N2CCCCC2)c(S(=O)(=O)N2CCN(c3ccccc3F)CC2)c(C)n1C	i	i	i	i	i	.	.
COc1ccc(-c2csc(N3C(=O)C4C5c6ccccc6C(c6ccccc65)C4C3=O)n2)cc1 (stereo unspecified)	i	i	i	i	i	.	.
CC1=NNC(=O)/C1=C\c1cn(-c2ccccc2)nc1-c1ccccc1	i	i	-10.8*	i	i	69.5*	34.3*

Screens: PubChem, Johns Hopkins Ion Channel Center
